Measured values: ChEMBL document CHEMBL5325511, “Discovery of N-(4-(Aminomethyl)phenyl)-5-methylpyrimidin-2-amine Derivatives as Potent and Selective JAK2 Inhibitors” (ACS Med Chem Lett, 2023)
Calls of active or inactive are those of the source. The rule behind the calls is not given here.

Legend:
BaF3 [1] = experiment: Induction of cell cycle arrest in mouse BaF3 cells harbouring JAK2 […] mutant assessed as accumulation of cells at G2/M phase at 2 nM incubated for 24 hrs by propidium iodide staining based flow cytometry analysis (reference value: 9.34 %); assay type: functional
BaF3 [2] = experiment: Induction of cell cycle arrest in mouse BaF3 cells harbouring JAK2 […] mutant assessed as accumulation of cells at G2/M phase at 16 nM incubated for 24 hrs by propidium iodide staining based flow cytometry analysis (reference value: 9.34 %); assay type: functional
BaF3 [3] = experiment: Induction of cell cycle arrest in mouse BaF3 cells harbouring JAK2 […] mutant assessed as accumulation of cells at G2/M phase at 8 nM incubated for 24 hrs by propidium iodide staining based flow cytometry analysis (reference value: 9.34 %); assay type: functional
BaF3 [4] = experiment: Induction of apoptosis in mouse BaF3 cells harbouring JAK2 V617F mutant assessed as viable cells at 160 nM incubated for 24 hrs by Annexin V / propidium iodide staining based flow cytometry analysis (reference value: 72.8 %); assay type: functional; details: read-out: Activity
Outline: (§1)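 Ba/F3 JAK2V617F cells exposed to compound at 20, 40, 80, 160 and 320 nM, then analysed for apoptosis by flow cytometry. Significance vs control by Dunnett's t test.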

BaF3 [5] = experiment: Induction of apoptosis in mouse BaF3 cells harbouring JAK2 V617F mutant assessed as early apoptotic cells at 80 nM incubated for 24 hrs by Annexin V / propidium iodide staining based flow cytometry analysis (reference value: 14.4 %); assay type: functional; outline: as §1
BaF3 [6] = experiment: Induction of cell cycle arrest in mouse BaF3 cells harbouring JAK2 […] mutant assessed as accumulation of cells at G2/M phase at 0.5 nM incubated for 24 hrs by propidium iodide staining based flow cytometry analysis (reference value: 9.34 %); assay type: functional
[7] = target: Tyrosine-protein kinase JAK2 (Homo sapiens, UniProt O60674, V617F); experiment: Inhibition of JAK2 V617F mutant in human SET2 cells; assay type: cell-based
Sequence of Tyrosine-protein kinase JAK2 (O60674 whole entry V617F): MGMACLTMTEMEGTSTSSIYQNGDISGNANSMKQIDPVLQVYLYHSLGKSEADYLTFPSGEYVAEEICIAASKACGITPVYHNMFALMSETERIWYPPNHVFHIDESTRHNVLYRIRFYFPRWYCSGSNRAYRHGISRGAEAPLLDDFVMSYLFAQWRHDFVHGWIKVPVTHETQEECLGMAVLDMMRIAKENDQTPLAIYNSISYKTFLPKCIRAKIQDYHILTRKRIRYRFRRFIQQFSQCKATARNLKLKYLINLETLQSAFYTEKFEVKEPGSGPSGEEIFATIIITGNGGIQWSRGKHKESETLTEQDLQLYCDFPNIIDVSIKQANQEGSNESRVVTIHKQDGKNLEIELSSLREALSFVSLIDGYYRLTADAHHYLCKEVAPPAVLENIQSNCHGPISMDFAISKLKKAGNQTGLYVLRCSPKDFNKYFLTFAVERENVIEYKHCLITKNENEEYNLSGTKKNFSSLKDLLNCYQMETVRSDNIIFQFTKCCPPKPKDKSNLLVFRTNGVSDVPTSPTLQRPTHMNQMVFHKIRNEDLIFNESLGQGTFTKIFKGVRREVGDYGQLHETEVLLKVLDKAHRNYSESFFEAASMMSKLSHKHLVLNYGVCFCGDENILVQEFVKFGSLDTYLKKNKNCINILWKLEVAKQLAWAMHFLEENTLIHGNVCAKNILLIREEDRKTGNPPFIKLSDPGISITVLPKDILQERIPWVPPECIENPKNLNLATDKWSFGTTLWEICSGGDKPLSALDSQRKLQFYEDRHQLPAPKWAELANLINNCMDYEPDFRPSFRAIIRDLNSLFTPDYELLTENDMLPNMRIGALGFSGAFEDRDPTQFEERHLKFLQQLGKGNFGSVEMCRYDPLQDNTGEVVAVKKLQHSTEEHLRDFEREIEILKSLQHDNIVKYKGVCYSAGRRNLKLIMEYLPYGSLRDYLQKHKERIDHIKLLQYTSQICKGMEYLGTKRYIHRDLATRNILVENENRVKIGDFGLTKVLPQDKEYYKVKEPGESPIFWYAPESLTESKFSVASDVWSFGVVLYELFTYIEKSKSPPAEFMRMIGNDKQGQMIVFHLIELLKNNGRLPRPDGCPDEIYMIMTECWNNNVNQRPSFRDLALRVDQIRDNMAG
Outline: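 Cell proliferation assay. IC50 is the concentration that inhibits proliferation by 50%, taken from dose–response curves. Mean ± SEM of at least three independent experiments.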

BaF3 [8] = experiment: Induction of apoptosis in mouse BaF3 cells harbouring JAK2 V617F mutant assessed as necrotic cells at 80 nM incubated for 24 hrs by Annexin V / propidium iodide staining based flow cytometry analysis (reference value: 0.64 %); assay type: functional; outline: as §1
BaF3 [9] = experiment: Induction of apoptosis in mouse BaF3 cells harbouring JAK2 V617F mutant assessed as viable cells at 40 nM incubated for 24 hrs by Annexin V / propidium iodide staining based flow cytometry analysis (reference value: 72.8 %); assay type: functional; details: read-out: Activity; outline: as §1
BaF3 [10] = experiment: Induction of cell cycle arrest in mouse BaF3 cells harbouring JAK2 […] mutant assessed as accumulation of cells at G0/G1 phase at 0.5 nM incubated for 24 hrs by propidium iodide staining based flow cytometry analysis (reference value: 56.85 %); assay type: functional
BaF3 [11] = experiment: Induction of apoptosis in mouse BaF3 cells harbouring JAK2 V617F mutant assessed as necrotic cells at 20 nM incubated for 24 hrs by Annexin V / propidium iodide staining based flow cytometry analysis (reference value: 0.64 %); assay type: functional; outline: as §1
BaF3 [12] = experiment: Induction of apoptosis in mouse BaF3 cells harbouring JAK2 V617F mutant assessed as early apoptotic cells at 20 nM incubated for 24 hrs by Annexin V / propidium iodide staining based flow cytometry analysis (reference value: 14.4 %); assay type: functional; outline: as §1
BaF3 [13] = experiment: Induction of cell cycle arrest in mouse BaF3 cells harbouring JAK2 […] mutant assessed as accumulation of cells at G0/G1 phase at 8 nM incubated for 24 hrs by propidium iodide staining based flow cytometry analysis (reference value: 56.85 %); assay type: functional
BaF3 [14] = experiment: Induction of apoptosis in mouse BaF3 cells harbouring JAK2 V617F mutant assessed as necrotic cells at 40 nM incubated for 24 hrs by Annexin V / propidium iodide staining based flow cytometry analysis (reference value: 0.64 %); assay type: functional; outline: as §1
BaF3 [15] = experiment: Induction of apoptosis in mouse BaF3 cells harbouring JAK2 V617F mutant assessed as necrotic cells at 320 nM incubated for 24 hrs by Annexin V / propidium iodide staining based flow cytometry analysis (reference value: 0.64 %); assay type: functional; outline: as §1
BaF3 [16] = experiment: Induction of apoptosis in mouse BaF3 cells harbouring JAK2 V617F mutant assessed as necrotic cells at 160 nM incubated for 24 hrs by Annexin V / propidium iodide staining based flow cytometry analysis (reference value: 0.64 %); assay type: functional; outline: as §1
BaF3 [17] = experiment: Induction of cell cycle arrest in mouse BaF3 cells harbouring JAK2 […] mutant assessed as accumulation of cells at G0/G1 phase at 16 nM incubated for 24 hrs by propidium iodide staining based flow cytometry analysis (reference value: 56.85 %); assay type: functional
BaF3 [18] = experiment: Induction of apoptosis in mouse BaF3 cells harbouring JAK2 V617F mutant assessed as late apoptotic cells at 80 nM incubated for 24 hrs by Annexin V / propidium iodide staining based flow cytometry analysis (reference value: 12.2 %); assay type: functional; outline: as §1
BaF3 [19] = experiment: Induction of cell cycle arrest in mouse BaF3 cells harbouring JAK2 […] mutant assessed as accumulation of cells at G2/M phase at 4 nM incubated for 24 hrs by propidium iodide staining based flow cytometry analysis (reference value: 9.34 %); assay type: functional
[20] = Metabolic stability in human liver microsomes assessed as half life; assay type: ADME, Microsome
BaF3 [21] = experiment: Induction of apoptosis in mouse BaF3 cells harbouring JAK2 V617F mutant assessed as late apoptotic cells at 20 nM incubated for 24 hrs by Annexin V / propidium iodide staining based flow cytometry analysis (reference value: 12.2 %); assay type: functional; outline: as §1
BaF3 [22] = experiment: Induction of apoptosis in mouse BaF3 cells harbouring JAK2 V617F mutant assessed as early apoptotic cells at 320 nM incubated for 24 hrs by Annexin V / propidium iodide staining based flow cytometry analysis (reference value: 14.4 %); assay type: functional; outline: as §1
BaF3 [23] = experiment: Induction of apoptosis in mouse BaF3 cells harbouring JAK2 V617F mutant assessed as late apoptotic cells at 160 nM incubated for 24 hrs by Annexin V / propidium iodide staining based flow cytometry analysis (reference value: 12.2 %); assay type: functional; outline: as §1
BaF3 [24] = experiment: Inhibition of JAK2/STAT signaling pathway in mouse BaF3 cells harbouring JAK2 V617F mutant assessed as reduction in AKT phosphorylation at 10 to 1000 nM by Western blot analysis; assay type: cell-based; details: dose 10-1000 nM
Outline: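 Ba/F3 JAK2V617F cells treated with compound at increasing concentrations. Phosphorylation levels of JAK2, STAT3, STAT5 and AKT assessed by Western blot.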

[25] = target: Non-receptor tyrosine-protein kinase TYK2 (Homo sapiens, UniProt P29597); experiment: Inhibition of TYK2 (unknown origin) in presence of Mg/ATP mixture by [gamma p33]-ATP based radiometric assay
Sequence of Non-receptor tyrosine-protein kinase TYK2 (P29597 whole entry): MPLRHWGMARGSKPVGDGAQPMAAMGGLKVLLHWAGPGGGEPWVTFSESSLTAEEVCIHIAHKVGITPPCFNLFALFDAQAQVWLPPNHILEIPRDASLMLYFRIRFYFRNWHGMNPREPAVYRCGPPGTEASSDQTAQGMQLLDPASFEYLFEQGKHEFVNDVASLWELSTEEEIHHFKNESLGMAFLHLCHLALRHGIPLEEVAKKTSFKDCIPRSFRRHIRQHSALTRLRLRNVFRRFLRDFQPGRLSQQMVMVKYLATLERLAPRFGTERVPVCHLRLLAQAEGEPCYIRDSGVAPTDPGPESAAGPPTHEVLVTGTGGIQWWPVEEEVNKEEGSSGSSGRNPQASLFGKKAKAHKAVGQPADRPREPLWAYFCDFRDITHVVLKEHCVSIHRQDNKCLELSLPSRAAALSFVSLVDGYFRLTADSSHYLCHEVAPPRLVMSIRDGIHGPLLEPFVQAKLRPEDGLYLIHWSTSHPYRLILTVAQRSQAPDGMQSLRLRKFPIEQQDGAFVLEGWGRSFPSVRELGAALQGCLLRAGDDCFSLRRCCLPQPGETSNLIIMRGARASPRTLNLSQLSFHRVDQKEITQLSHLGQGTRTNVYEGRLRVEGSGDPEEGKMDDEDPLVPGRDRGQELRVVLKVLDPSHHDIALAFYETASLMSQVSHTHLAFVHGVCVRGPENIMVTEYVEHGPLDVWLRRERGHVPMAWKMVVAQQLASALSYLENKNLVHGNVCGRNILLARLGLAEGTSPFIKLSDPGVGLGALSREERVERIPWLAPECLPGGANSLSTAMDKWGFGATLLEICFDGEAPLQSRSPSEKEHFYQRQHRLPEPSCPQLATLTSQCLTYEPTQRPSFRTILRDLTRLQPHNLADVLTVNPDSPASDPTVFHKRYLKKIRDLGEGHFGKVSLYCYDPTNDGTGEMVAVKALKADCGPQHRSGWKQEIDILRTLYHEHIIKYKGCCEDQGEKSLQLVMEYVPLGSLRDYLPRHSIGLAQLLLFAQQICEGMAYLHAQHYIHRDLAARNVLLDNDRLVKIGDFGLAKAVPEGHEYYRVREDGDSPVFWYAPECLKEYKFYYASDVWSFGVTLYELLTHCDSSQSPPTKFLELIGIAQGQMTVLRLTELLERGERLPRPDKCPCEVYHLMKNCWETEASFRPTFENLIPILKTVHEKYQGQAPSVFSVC

Compound: Cc1cnc(Nc2ccc3c(c2)CCN(C(=O)/C=C/CN(C)C)C3)nc1-c1cnn(C(C)C)c1
- Activity (BaF3 [1]): 15.52%
- Activity (BaF3 [2]): 8.95%
- Activity (BaF3 [3]): 8.98%
- viability at 0.16 µM (BaF3 [4]): 19.4%
- Activity (BaF3 [5]): 33.2%
- Activity (BaF3 [6]): 9.64%
- IC50 [7]: 475 nM
- Activity (BaF3 [8]): 2.64%
- viability at 0.04 µM (BaF3 [9]): 61.1%
- Activity (BaF3 [10]): 55.96%
- Activity (BaF3 [11]): 1.04%
- Activity (BaF3 [12]): 18.4%
- Activity (BaF3 [13]): 58.82%
- Activity (BaF3 [14]): 0.89%
- Activity (BaF3 [15]): 3.48%
- Activity (BaF3 [16]): 1.89%
- Activity (BaF3 [17]): 59.42%
- Activity (BaF3 [18]): 25.4%
- Activity (BaF3 [19]): 9.33%
- half-life [20]: 54.6 min
- Activity (BaF3 [21]): 12%
- Activity (BaF3 [22]): 47%
- Activity (BaF3 [23]): 30.7%

Compound: C=CS(=O)(=O)NCc1ccc(Nc2ncc(C)c(-c3cnn(C(C)C)c3)n2)cc1
- Activity (BaF3 [1]): 8.29%
- Activity (BaF3 [2]): 9.93%
- Activity (BaF3 [3]): 8.38%
- viability at 0.16 µM (BaF3 [4]): 22.9%
- Activity (BaF3 [5]): 35.7%
- Activity (BaF3 [6]): 9.03%
- IC50 [7]: 44.3 nM
- Activity (BaF3 [8]): 3.39%
- viability at 0.04 µM (BaF3 [9]): 44.1%
- Activity (BaF3 [10]): 59.23%
- Activity (BaF3 [11]): 1.61%
- Activity (BaF3 [12]): 24.7%
- Activity (BaF3 [13]): 63.86%
- Activity (BaF3 [14]): 3.27%
- Activity (BaF3 [15]): 4.33%
- Activity (BaF3 [16]): 3.8%
- Activity (BaF3 [17]): 69.31%
- inhibition (BaF3 [24]): Active
- Activity (BaF3 [18]): 38.7%
- Activity (BaF3 [19]): 7.62%
- IC50 [25]: 206 nM
- half-life [20]: > 120 min
- Activity (BaF3 [21]): 20%
- Activity (BaF3 [22]): 31%
- Activity (BaF3 [23]): 35.8%
